Data: ChEMBL document CHEMBL1136151, “Suzuki cross-coupling approaches to the synthesis of bioactive 3-substituted and 5-substituted-4-methoxy-6-methyl-2-pyrones” (Bioorg Med Chem Lett, 2003)

What was measured:
[1] = test system: Globisporangium mamillatum; experiment: Percent growth of Pythium mammillatum after 7 days of incubation; type: functional; set-up: concentration or dose not given beside the values
Method in brief: (§1)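 Fungal plate assay: pyrone dissolved in absolute EtOH at 10mg/mL and pipetted 2 cm offset from the centre of the plate containing the organism. EtOH alone served as control. Growth is recorded as percentage of the organism after 72 h and after 7 days of incubation.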

Globisporangium ultimum [2] = experiment: Percent growth of Pythium ultimum after 7 days of incubation; type: functional; set-up: concentration or dose not given beside the values; method in brief: as §1
Fusarium oxysporum [3] = experiment: Percent growth of Fusarium oxysporum after 72 hours of incubation; type: functional; set-up: concentration or dose not given beside the values; method in brief: as §1
Staphylococcus aureus = experiment: Antimicrobial activity against Staphylococcus aureus was determined after 96 hours of incubation; type: functional
Method in brief: (§2)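 Disk diffusion: cellulose disks loaded with test compound and placed on bacterial plates, with an EtOH control disk. Incubation 96 h. Read-out is the radius (mm) of the inhibition zone.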

Saccharomyces cerevisiae = experiment: Antimicrobial activity against Saccharomyces cerevisiae was determined after 48 hours of incubation; type: functional
Method in brief: (§3)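 Disk diffusion on yeast plates: cellulose disks carrying test compound, with an EtOH control. Incubation 48 h. The inhibition zone radius is recorded in mm.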

Candida albicans = experiment: Antimicrobial activity against Candida albicans was determined after 48 hours of incubation; type: functional; method in brief: as §3
Thanatephorus cucumeris [4] = experiment: Percent growth of Rhizoctonia solani after 7 days of incubation; type: functional; set-up: concentration or dose not given beside the values; method in brief: as §1
Fusarium oxysporum [5] = experiment: Percent growth of Fusarium oxysporum after 7 days of incubation; type: functional; set-up: concentration or dose not given beside the values; method in brief: as §1
Botrytis cinerea [6] = experiment: Percent growth of Botrytis cinerea after 72 hours of incubation; type: functional; set-up: concentration or dose not given beside the values; method in brief: as §1
Escherichia coli = experiment: Antimicrobial activity against Escherichia coli was determined after 96 hours of incubation; type: functional; method in brief: as §2
Thanatephorus cucumeris [7] = experiment: Percent growth of Rhizoctonia solani after 72 hours of incubation; type: functional; set-up: concentration or dose not given beside the values; method in brief: as §1
Aspergillus niger [8] = experiment: Percent growth of Aspergillus niger after 72 hours of incubation; type: functional; set-up: concentration or dose not given beside the values; method in brief: as §1
Botrytis cinerea [9] = experiment: Percent growth of Botrytis cinerea after 7 days of incubation; type: functional; set-up: concentration or dose not given beside the values; method in brief: as §1
[10] = test system: Globisporangium mamillatum; experiment: Percent growth of Pythium mammillatum after 72 hours of incubation; type: functional; set-up: concentration or dose not given beside the values; method in brief: as §1
Aspergillus niger [11] = experiment: Percent growth of Aspergillus niger after 7 days of incubation; type: functional; set-up: concentration or dose not given beside the values; method in brief: as §1
[12] = test system: Schizosaccharomyces pombe; experiment: Antimicrobial activity against Schizosaccharomyces pombe was determined after 48 hours of incubation; type: functional; method in brief: as §3
Globisporangium ultimum [13] = experiment: Percent growth of Pythium ultimum after 72 hours of incubation; type: functional; set-up: concentration or dose not given beside the values; method in brief: as §1
Bacillus subtilis = experiment: Antimicrobial activity against Bacillus subtilis was determined after 96 hours of incubation; type: functional; method in brief: as §2
[14] = test system: Globisporangium mamillatum; experiment: Percent growth of Pythium mammillatum after 7 days of incubation; NT=Not tested; type: functional; method in brief: as §1
K562 = experiment: In vitro growth inhibitory activity against K562 human chronic myelogenous leukemia cell line was determined; type: functional, cell-based
Method in brief: (§4)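 Cell growth inhibition measured in cultured tumour cells by MTT assay. IC50 derived from the growth inhibition.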

A2780 = experiment: In vitro growth inhibitory activity against A2780 human ovarium carcinoma cell line was determined; type: functional, cell-based; method in brief: as §4

| IC50 (K562) [µM] | Compound | Growth [1] [%] | Growth (Globisporangium ultimum [2]) [%] | Growth (Fusarium oxysporum [3]) [%] | Activity (Staphylococcus aureus) [mm] | Activity (Saccharomyces cerevisiae) [mm] | Activity (Candida albicans) [mm] | Growth (Thanatephorus cucumeris [4]) [%] | Growth (Fusarium oxysporum [5]) [%] | Growth (Botrytis cinerea [6]) [%] | Activity (Escherichia coli) [mm] | Growth (Thanatephorus cucumeris [7]) [%] | Growth (Aspergillus niger [8]) [%] | Growth (Botrytis cinerea [9]) [%] | Growth [10] [%] | Growth (Aspergillus niger [11]) [%] | Activity [12] [mm] | Growth (Globisporangium ultimum [13]) [%] | Activity (Bacillus subtilis) [mm] | Growth [14] [%] | also measured |
| --- | --- | --- | --- | --- | --- | --- | --- | --- | --- | --- | --- | --- | --- | --- | --- | --- | --- | --- | --- | --- | --- |
|  | CCCCC/C=C/c1cc(C)oc(=O)c1 | 93 | 100 | 2 | 17 | 0 | 21 | 100 | 24 | 45 | 18 | 38 | 89 | 100 | 31 | 94 | 34 | 95 | 18 |  |  |
|  | CCC/C=C/c1c(OC)cc(=O)oc1C |  | 100 | 8 | 0 | 10 | 11 | 100 | 35 | 39 | 17 | 50 | 82 | 100 | 43 | 90 | 20 | 100 | 16 | 100 |  |
| 30.1 | CCCCCC/C=C/c1c(OC)cc(C)oc1=O | 100 | 100 | 11 | 0 | 0 | 0 | 100 | 60 | 60 | 0 | 53 | 89 | 100 | 25 | 95 | 0 | 100 | 18 |  | IC50 (A2780): 30.3 µM |
|  | CCCC/C=C/c1cc(C)oc(=O)c1 | 100 | 100 | 2 | 0 | 0 | 24 | 100 | 25 | 44 | 18 | 36 | 92 | 100 | 30 | 95 | 40 | 96 | 18 |  |  |
| 33.3 | CCCCCC/C=C/c1c(OC)cc(=O)oc1C |  | 100 | 10 | 16 | 0 | 18 | 100 | 46 | 29 | 14 | 40 | 90 | 94 | 22 | 93 | 22 | 100 | 16 | 90 | IC50 (A2780): 26.9 µM |
|  | COc1cc(=O)oc(C)c1-c1ccc(C)cc1 |  |  | 10 | 0 | 0 | 0 | 100 | 54 | 49 | 6 | 61 | >90 | 100 |  | >95 | 20 |  | 8 | 100 |  |
